{"source": "ChEMBL document CHEMBL1153534", "about": "“Design and synthesis of androgen receptor antagonists with bulky side chains for overcoming antiandrogen resistance” (J Med Chem, 2009)", "key": {"[1]": {"target": "T1, Androgen receptor (Rattus norvegicus) (UniProt P15207)", "T1 sequence (whole entry)": "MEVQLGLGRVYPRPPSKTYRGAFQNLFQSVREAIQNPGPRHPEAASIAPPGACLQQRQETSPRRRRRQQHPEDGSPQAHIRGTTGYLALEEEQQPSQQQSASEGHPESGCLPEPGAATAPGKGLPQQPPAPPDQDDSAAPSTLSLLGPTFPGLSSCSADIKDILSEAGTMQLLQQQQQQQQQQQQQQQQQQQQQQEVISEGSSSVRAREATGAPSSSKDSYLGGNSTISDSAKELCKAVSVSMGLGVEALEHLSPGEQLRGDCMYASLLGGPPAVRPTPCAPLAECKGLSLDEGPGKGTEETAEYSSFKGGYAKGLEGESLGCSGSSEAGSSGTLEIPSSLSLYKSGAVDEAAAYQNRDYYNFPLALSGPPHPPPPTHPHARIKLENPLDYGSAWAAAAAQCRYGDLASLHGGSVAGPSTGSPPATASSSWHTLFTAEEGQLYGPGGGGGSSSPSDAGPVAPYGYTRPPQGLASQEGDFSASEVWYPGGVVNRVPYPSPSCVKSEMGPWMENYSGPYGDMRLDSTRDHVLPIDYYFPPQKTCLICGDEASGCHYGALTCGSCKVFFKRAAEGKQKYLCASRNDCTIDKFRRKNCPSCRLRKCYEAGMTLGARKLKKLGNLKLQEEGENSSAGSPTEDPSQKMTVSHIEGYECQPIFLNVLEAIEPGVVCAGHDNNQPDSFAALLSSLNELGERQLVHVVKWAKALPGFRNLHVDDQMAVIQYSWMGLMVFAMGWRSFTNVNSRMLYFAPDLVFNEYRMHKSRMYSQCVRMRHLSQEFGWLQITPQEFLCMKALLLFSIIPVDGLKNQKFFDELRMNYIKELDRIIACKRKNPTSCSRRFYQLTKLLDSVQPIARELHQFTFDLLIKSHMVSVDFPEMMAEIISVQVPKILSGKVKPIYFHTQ", "assay": "Binding affinity to rat androgen receptor ligand binding domain by competitive fluorescence polarization assay", "summary_of_the_method": "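Competitive fluorescence polarization with the PolarScreen AR competitor kit, measuring displacement of a fluorescent tracer from the AR-LBD. Polarization was normalized to DMSO vehicle, which sets the maximum. Tracer without receptor sets the minimum, and DHT served as positive control. Average ± sd of experiments in triplicate.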"}, "[2]": {"test_system": "PC-3", "assay": "Suppression of DHT-stimulated growth of human PC3 cells after 72 hrs with increasing concentration of DHT", "type": "functional, cell-based"}, "[3]": {"target": "T2, Progesterone receptor (Homo sapiens) (UniProt P06401)", "T2 sequence (whole entry)": "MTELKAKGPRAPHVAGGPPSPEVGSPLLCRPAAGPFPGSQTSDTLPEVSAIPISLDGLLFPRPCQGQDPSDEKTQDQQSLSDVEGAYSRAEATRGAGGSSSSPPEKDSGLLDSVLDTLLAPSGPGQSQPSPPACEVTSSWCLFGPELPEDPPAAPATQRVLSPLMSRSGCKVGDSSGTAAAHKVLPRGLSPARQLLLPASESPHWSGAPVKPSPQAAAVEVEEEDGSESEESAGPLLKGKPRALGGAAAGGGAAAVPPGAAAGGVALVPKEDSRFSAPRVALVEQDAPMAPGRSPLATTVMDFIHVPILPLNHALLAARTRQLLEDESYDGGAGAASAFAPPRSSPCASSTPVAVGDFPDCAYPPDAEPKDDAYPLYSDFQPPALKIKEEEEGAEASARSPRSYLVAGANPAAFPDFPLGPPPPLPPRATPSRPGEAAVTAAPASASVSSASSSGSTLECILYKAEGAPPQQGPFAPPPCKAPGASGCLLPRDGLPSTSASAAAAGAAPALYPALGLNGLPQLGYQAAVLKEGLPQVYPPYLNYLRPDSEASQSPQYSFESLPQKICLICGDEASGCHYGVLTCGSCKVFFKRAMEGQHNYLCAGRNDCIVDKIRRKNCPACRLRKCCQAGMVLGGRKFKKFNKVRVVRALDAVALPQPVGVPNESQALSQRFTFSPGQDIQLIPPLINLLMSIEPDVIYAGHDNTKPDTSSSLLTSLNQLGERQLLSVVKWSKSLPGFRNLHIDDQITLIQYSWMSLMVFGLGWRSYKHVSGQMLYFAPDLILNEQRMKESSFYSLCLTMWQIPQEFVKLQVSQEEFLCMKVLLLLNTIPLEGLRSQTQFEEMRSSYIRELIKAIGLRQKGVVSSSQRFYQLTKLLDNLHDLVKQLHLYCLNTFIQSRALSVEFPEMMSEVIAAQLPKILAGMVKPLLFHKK", "assay": "Antagonist activity at human PR B-form expressed in human PC3 cells assessed as inhibition of R5020-induced transactivation at 1 uM after 24 hrs by luciferase reporter gene assay", "type": "functional, cell-based", "conditions": "PC-3", "summary_of_the_method": "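PC-3 cells carrying a luciferase reporter for transactivation by the human PR B form. Antagonist mode used 10 nM R5020 as the agonist. Agonist mode ran in the absence of R5020. Luciferase read-out.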"}}, "note": "The source made the active and inactive calls. No cut-off for these calls is given here."}
{"smiles": "COc1cc(/C=C(\\C(=O)/C=C/C2=C(C)CCCC2(C)C)C(=O)/C=C/c2ccc(O)c(OC)c2)ccc1O", "values": [{"measurement": "Activity", "setting": "[1]", "result": "Dose-dependent effect"}, {"measurement": "Activity", "setting": "[2]", "result": "Active"}, {"measurement": "Activity", "setting": "[3]", "result": "inactive"}]}
